Converted amounts (≈) assume the structure as drawn.
Experiments:
Type in all cases: functional
K562 = test: Cytotoxicity against human K562 cells by MTT assay; settings: read-out: LC50 (the source's name)
Candida albicans = test: Antifungal activity against Candida albicans at 2 ug/disk by paper disk method; settings: read-out: IZ
How it was run: (§1)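 Paper disk diffusion assay with 2 µg of compound loaded per disk. The read-out is the diameter of the clear zone around the disk.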

Aspergillus niger = test: Antifungal activity against Aspergillus niger at 2 ug/disk by paper disk method; settings: read-out: IZ; how it was run: as §1

Structure (SMILES)	CC50 (K562) [µg/mL]	zone of inhibition at 2 µg/disc (Candida albicans) [mm]	zone of inhibition at 2 µg/disc (Aspergillus niger) [mm]
COC(=O)c1nc(-c2nc(C(OC)C(C)C(=O)/C=C/CC(O)CC(=O)OC(CC(OC)C(C)CCC(=O)C(C)C(C/C=C/N(C)C=O)OC)C(C)CC/C=C/C(N)=O)co2)co1 (stereo not drawn) [SECOHALICHONDRAMIDE]	> 500	15	–
COC(CC1OC(=O)CC(O)C/C=C\C(=O)C(C)C(OC)c2coc(n2)-c2coc(n2)-c2coc(n2)/C=C\CCC1C)C(C)CCC(=O)C(C)C(C/C=C/N(C)C=O)OC (stereo not drawn)	0.9 (≈ 1.08 µM)	10	10
COC(CC1OC(=O)CC(O)CCCC(=O)C(C)C(OC)c2coc(n2)-c2coc(n2)-c2coc(n2)/C=C/CCC1C)C(C)CCC(=O)C(C)C(C/C=C/N(C)C=O)OC (stereo not drawn) [DIHYDROHALICHONDRAMIDE]	0.32 (≈ 0.381 µM)	19	11
COC(=O)c1coc(/C=C/CCC(C)C(CC(OC)C(C)CCC(=O)C(C)C(C/C=C/N(C)C=O)OC)OC(=O)CC(O)C/C=C/C(=O)C(C)C(OC)c2coc(C(N)=O)n2)n1 (stereo not drawn) [HALISHIGAMIDE D]	92 (≈ 105 µM)	–	–
COC(CC1OC(=O)CC(O)C/C=C/C(=O)C(C)C(OC)c2coc(n2)-c2coc(n2)-c2coc(n2)/C=C/CCC1C)C(C)CCC(=O)C(C)C(C/C=C/N(C)C=O)OC (stereo not drawn) [HALICHONDRAMIDE]	0.19 (≈ 0.227 µM)	18	21
COC(CC1OC(=O)CC(O)/C=C/CC(=O)C(C)C(OC)c2coc(n2)-c2coc(n2)-c2coc(n2)/C=C/CCC1C)C(C)CCC(=O)C(C)C(C/C=C/N(C)C=O)OC (stereo not drawn) [NEOHALICHONDRAMIDE]	0.38 (≈ 0.454 µM)	20	15
COC(CC1OC(=O)CC(O)CC(O)CC(=O)C(C)C(OC)c2coc(n2)-c2coc(n2)-c2coc(n2)/C=C/CCC1C)C(C)CCC(=O)C(C)C(C/C=C/N(C)C=O)OC (stereo not drawn) [JASPISAMIDE A]	0.31 (≈ 0.363 µM)	18	10
